Molecules are shown by their SMILES.

The target of assay [1] is T1, Histone deacetylase 1/6 (Homo sapiens) (UniProt Q13547+Q9UBN7). Put plainly: Inhibition of HDAC1/HDAC6 in human Cal27CisR cells assessed as potentiation of 5 uM cisplatin-induced cytotoxicity by measuring combination index at 500 uM preincubated for 48 hrs followed by cisplatin treatment measured after 72 hrs by MTT assay. Type of assay: cell-based. In short, it runs like this:
(§1)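 Cal27 and cisplatin-resistant Cal27CisR cells were preincubated with the HDAC inhibitor for 48 h, then given cisplatin in combination. Viability was read by MTT after 72 h. The combination index was computed by the Chou–Talalay method: CI > 1 is antagonism, CI = 1 is additive, and CI < 0.9 is synergism. Points with fraction affected below 0.20 were flagged.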

Assay [2] is described as follows: Inhibition of HDAC in human Cal27CisR cells using Boc-Lys(epsilon-Ac)-AMC as substrate preincubated for 18 hrs followed by substrate addition measured after 3 hrs by fluorescence assay. Type of assay: cell-based.
Assay [3] has as its target Histone deacetylase 1 (Homo sapiens, UniProt Q13547). Briefly: Inhibition of recombinant full length human C-terminal FLAG/His-tagged HDAC1 expressed in baculovirus infected sf9 cells using Z-(Ac)Lys-AMC as substrate measured after 90 mins by fluorescence assay.
The subject of assay [4] is CAL-27. Briefly: Potentiation of 0.5 uM cisplatin-induced cytotoxicity against human CAL27 cells assessed as decrease in cell viability by measuring combination index at 800 uM preincubated for 48 hrs followed by cisplatin treatment measured after 72 hrs by MTT assay. Format: functional. In short, it runs like this:
as §1
For orientation: Tetrazolium assays rely on reduction of a dye to a coloured formazan, in cell work by metabolically active cells.

Assay [5] has as its target T1, Histone deacetylase 1/6 (Homo sapiens). Briefly: Inhibition of HDAC1/HDAC6 in human Cal27CisR cells assessed as potentiation of 1 uM cisplatin-induced cytotoxicity by measuring combination index at 700 uM preincubated for 48 hrs followed by cisplatin treatment measured after 72 hrs by MTT assay. Type of assay: cell-based. In short, it runs like this: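 Cal27CisR cells preincubated 48 h with the HDAC inhibitor, then exposed to cisplatin for 72 h. Viability read by MTT. Combination index calculated by the Chou–Talalay method: CI > 1 antagonism, CI = 1 additive, CI < 0.9 synergism. Points with fraction affected below 0.20 are flagged. Values are the mean of three experiments.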

In assay [6] the test system is CAL-27. Briefly: Potentiation of 2 uM cisplatin-induced cytotoxicity against human CAL27 cells assessed as decrease in cell viability by measuring combination index at 600 uM preincubated for 48 hrs followed by cisplatin treatment measured after 72 hrs by MTT assay. Type of assay: functional. Particulars: in the assay text read “at 600 nM” for “at 600 uM”. In short, it runs like this: (§2)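 HDAC inhibitor was added 48 h before cisplatin, then cells were exposed to cisplatin for 72 h and viability was read by MTT assay. Combination index was computed by the Chou–Talalay method: CI > 1 is antagonism, CI = 1 additive, CI < 0.9 synergism. Points with fraction affected below 0.20 were flagged.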

The target in assay [7] is T1, Histone deacetylase 1/6 (Homo sapiens). Briefly: Inhibition of HDAC1/HDAC6 in human Cal27CisR cells assessed as potentiation of 10 uM cisplatin-induced cytotoxicity by measuring combination index at 600 nM preincubated for 48 hrs followed by cisplatin treatment measured after 72 hrs by MTT assay.
Assay [8] shares this target. Briefly: Inhibition of HDAC1/HDAC6 in human Cal27CisR cells assessed as potentiation of 20 uM cisplatin-induced cytotoxicity by measuring combination index at 700 nM preincubated for 48 hrs followed by cisplatin treatment measured after 72 hrs by MTT assay.
For assay [9], the system named is A2780. Briefly: Antiproliferative activity against human A2780 cells measured after 72 hrs by MTT assay. Type of assay: functional, cell-based. The conditions noted are these: A2780, 72 h.
Assay [10] deals with T1, Histone deacetylase 1/6 (Homo sapiens). Put plainly: Inhibition of HDAC1/HDAC6 in human Cal27CisR cells assessed as potentiation of 20 uM cisplatin-induced cytotoxicity by measuring combination index at 600 nM preincubated for 48 hrs followed by cisplatin treatment measured after 72 hrs by MTT assay.
Assay [11] concerns CAL-27. Put plainly: Potentiation of 2 uM cisplatin-induced cytotoxicity against human CAL27 cells assessed as decrease in cell viability by measuring combination index at 700 uM preincubated for 48 hrs followed by cisplatin treatment measured after 72 hrs by MTT assay. The conditions noted are these: in the assay text read “at 700 nM” for “at 700 uM”. Format: functional. In short, it runs like this:
as §2

Assay [12] deals with CAL-27. Briefly: Potentiation of 2 uM cisplatin-induced cytotoxicity against human CAL27 cells assessed as decrease in cell viability by measuring combination index at 500 uM preincubated for 48 hrs followed by cisplatin treatment measured after 72 hrs by MTT assay. The conditions noted are these: in the assay text read “at 500 nM” for “at 500 uM”. Format: functional. In short, it runs like this: as §2

Assay [13] can be described thus: Antiproliferative activity against human Cal27CisR cells measured after 72 hrs by MTT assay. Type of assay: functional, cell-based.
Assay [14] concerns the target T1, Histone deacetylase 1/6 (Homo sapiens). Put plainly: Inhibition of HDAC1/HDAC6 in human Cal27CisR cells assessed as potentiation of 1 uM cisplatin-induced cytotoxicity by measuring combination index at 500 nM preincubated for 48 hrs followed by cisplatin treatment measured after 72 hrs by MTT assay.
In assay [15] the test system is CAL-27. Put plainly: Potentiation of 1 uM cisplatin-induced cytotoxicity against human CAL27 cells assessed as decrease in cell viability by measuring combination index at 800 uM preincubated for 48 hrs followed by cisplatin treatment measured after 72 hrs by MTT assay. Format: functional. In short, it runs like this: as §2
In assay [16] the target is T2, Histone deacetylase 8 (Homo sapiens, UniProt Q9BY41).
T2 sequence (Q9BY41 whole entry): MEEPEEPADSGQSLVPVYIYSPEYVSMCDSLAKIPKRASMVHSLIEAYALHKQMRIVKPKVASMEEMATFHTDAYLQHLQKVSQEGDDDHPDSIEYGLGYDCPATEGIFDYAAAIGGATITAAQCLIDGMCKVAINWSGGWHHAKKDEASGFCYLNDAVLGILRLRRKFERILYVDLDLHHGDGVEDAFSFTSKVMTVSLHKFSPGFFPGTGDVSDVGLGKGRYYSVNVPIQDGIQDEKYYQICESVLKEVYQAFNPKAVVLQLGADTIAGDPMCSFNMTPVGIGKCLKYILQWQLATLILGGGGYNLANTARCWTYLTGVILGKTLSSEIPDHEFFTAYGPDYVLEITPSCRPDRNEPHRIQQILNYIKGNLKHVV
Put plainly: Inhibition of human HDAC8 using Z-L-Lys(epsilon-trifluoroacetyl)-AMC as substrate measured after 90 mins by fluorescence assay.

Assay [17] deals with T1, Histone deacetylase 1/6 (Homo sapiens). Put plainly: Inhibition of HDAC1/HDAC6 in human Cal27CisR cells assessed as potentiation of 20 uM cisplatin-induced cytotoxicity by measuring combination index at 500 nM preincubated for 48 hrs followed by cisplatin treatment measured after 72 hrs by MTT assay.
For assay [18], the system named is ONS-76. Put plainly: Antiproliferative activity against human ONS76 cells after 72 hrs by Celltiter-Glo assay. Type of assay: functional, cell-based. The conditions noted are these: ONS-76, 72 h. Background: ATP-based viability assays read luminescence as a measure of living cells.
The nature of assay [19]: Inhibition of HDAC in human A2780 cells using Boc-Lys(epsilon-Ac)-AMC as substrate preincubated for 18 hrs followed by substrate addition measured after 3 hrs by fluorescence assay. Type of assay: cell-based.

Histone deacetylase 1, sequence (Q13547 whole entry): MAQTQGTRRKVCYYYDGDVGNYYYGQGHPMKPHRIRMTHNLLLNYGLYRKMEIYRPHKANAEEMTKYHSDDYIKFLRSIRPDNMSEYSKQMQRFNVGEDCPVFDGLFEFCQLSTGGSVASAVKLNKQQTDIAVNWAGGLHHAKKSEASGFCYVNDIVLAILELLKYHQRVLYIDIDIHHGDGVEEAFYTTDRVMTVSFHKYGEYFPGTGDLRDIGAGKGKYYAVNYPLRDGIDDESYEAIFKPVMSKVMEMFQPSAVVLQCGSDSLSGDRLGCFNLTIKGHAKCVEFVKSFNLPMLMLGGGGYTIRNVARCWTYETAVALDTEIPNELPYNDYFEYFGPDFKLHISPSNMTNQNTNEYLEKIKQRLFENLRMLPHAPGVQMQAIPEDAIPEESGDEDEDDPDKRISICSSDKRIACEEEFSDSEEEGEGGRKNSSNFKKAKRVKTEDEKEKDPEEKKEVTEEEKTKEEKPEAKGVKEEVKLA
T1 sequence (Q13547 whole entry, looked up): as the sequence (Q13547 whole entry) above
T1 sequence (Q9UBN7 whole entry, looked up): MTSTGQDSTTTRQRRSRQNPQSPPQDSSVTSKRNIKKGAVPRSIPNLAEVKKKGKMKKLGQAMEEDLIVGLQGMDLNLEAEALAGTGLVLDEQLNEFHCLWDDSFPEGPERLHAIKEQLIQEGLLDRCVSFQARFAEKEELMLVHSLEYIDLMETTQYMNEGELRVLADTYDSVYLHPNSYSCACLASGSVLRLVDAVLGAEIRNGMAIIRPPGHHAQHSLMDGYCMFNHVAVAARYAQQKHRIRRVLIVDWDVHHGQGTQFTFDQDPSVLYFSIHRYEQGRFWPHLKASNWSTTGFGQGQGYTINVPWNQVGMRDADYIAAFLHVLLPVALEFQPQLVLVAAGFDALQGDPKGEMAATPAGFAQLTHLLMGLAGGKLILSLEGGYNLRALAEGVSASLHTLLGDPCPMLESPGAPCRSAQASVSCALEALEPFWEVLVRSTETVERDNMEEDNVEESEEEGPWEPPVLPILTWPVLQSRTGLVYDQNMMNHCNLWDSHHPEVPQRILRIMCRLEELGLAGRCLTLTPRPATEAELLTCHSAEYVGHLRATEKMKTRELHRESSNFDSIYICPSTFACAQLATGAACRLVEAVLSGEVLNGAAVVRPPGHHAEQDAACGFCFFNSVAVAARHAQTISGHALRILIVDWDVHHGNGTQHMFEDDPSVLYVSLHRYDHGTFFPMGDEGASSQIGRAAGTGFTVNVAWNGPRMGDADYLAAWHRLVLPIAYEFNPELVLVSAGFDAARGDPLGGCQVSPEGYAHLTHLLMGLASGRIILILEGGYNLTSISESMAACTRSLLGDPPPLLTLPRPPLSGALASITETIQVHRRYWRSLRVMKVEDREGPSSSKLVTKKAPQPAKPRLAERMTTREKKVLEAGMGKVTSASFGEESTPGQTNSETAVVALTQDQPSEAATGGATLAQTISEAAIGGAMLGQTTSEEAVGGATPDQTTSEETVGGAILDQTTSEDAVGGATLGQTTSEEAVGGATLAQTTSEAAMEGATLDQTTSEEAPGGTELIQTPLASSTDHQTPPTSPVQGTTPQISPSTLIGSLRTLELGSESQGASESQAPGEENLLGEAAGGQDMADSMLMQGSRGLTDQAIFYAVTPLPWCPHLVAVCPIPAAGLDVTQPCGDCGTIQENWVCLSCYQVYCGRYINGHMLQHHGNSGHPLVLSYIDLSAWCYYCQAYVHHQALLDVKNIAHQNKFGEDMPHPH

As a reminder, the IC50 is the point on the concentration scale where inhibition reaches its midpoint. For the compound `COc1cc(NC(=O)NOCCCCCC(=O)NO)c2ncccc2c1`, the CI in assay [1] is 0.96; in [4], 0.93; in [5], less than 0.2; in assay [6], 0.37; in assay [7], 0.36; in [8], 0.37. The CI is 0.37 in assay [10]; 0.43 in assay [11]; 0.49 in assay [12]; less than 0.2 in assay [14]; 0.56 in assay [15]; 0.35 in [17]. For the same compound, the IC50 was determined as 0.7 µM in assay [2]; 0.0519 µM in assay [3]; 1.2 µM in assay [9]; 1.3 µM in assay [13]; 1.08 µM in assay [16]; 2.67 µM in [18]. In assay [19], this compound came in with an IC50 of 1 µM.
With `COc1cc(NC(=O)NOCCCCCC(=O)NO)c2nccc(C)c2c1`, the CI in assay [1] was 0.28; in assay [4], 0.51; in assay [5], less than 0.2; in [6], 0.26; in assay [7] it was 0.2; in assay [8], 0.25. In addition, the CI is 0.21 in assay [10]; 0.36 in assay [11]; 0.27 in assay [12]; less than 0.2 in [14]; 0.41 in [15]; 0.26 in assay [17]. The IC50 was 0.5 µM in assay [2]; 0.0773 µM in assay [3]; 1.1 µM in [9]; 1.3 µM in assay [13]; 1.22 µM in assay [16]; 0.59 µM in assay [18]. In addition, in assay [19], half-maximal inhibition (IC50) required 0.9 µM.
Take `COc1cc(NC(=O)NOCCCCCC(=O)NO)c2nc(OC)cc(C)c2c1`: the CI is 0.19 in assay [1]; 0.79 in assay [4]; less than 0.2 in assay [5]; 0.49 in [6]; 0.17 in assay [7]; 0.21 in [8]. Further, the CI in assay [10] is 0.19; in assay [11], 0.6; in assay [12], 0.42; in assay [14] it was 0.56; in assay [15], 0.69; in assay [17] it was 0.2. Also, the IC50 is 0.5 µM in assay [2]; 0.0432 µM in assay [3]; 0.8 µM in assay [9]; 1.3 µM in assay [13]; 1.54 µM in assay [16]; 0.65 µM in [18]. This compound also came in with an IC50 in assay [19] of 1.7 µM.

The record behind these values is ChEMBL document CHEMBL4014350, “Alkoxyurea-Based Histone Deacetylase Inhibitors Increase Cisplatin Potency in Chemoresistant Cancer Cell Lines” (J Med Chem, 2017).
